Experiments:
D(2) dopamine receptor = D(2) dopamine receptor (Bos taurus, UniProt P20288); test: Displacement of [3H]spiroperidol from homogenized bovine pituitary Dopamine receptor D2
Oryctolagus cuniculus = species on record: Oryctolagus cuniculus; test: Ability to relax the electrically stimulated rabbit ear artery was determined; format: functional
Summary of the method: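 Isolated, perfused rabbit ear artery under electrical stimulation; inhibition of the neurogenic response taken as the D-2 agonist read-out. Concentration–response curves were also run in the presence of (S)-sulpiride at several nM concentrations. Points are mean ± SEM of at least four experiments.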

D(1A) dopamine receptor [1] = molecular target: T1, D(1A) dopamine receptor (Rattus norvegicus, UniProt P18901); test: Dopamine receptor D1 agonist efficacy was measured with stimulation of dopamine-sensitive rat adenylate cyclase in caudate membranes; NS means not significant.; format: functional, cell membranes, Membrane
T1 sequence (P18901 whole entry): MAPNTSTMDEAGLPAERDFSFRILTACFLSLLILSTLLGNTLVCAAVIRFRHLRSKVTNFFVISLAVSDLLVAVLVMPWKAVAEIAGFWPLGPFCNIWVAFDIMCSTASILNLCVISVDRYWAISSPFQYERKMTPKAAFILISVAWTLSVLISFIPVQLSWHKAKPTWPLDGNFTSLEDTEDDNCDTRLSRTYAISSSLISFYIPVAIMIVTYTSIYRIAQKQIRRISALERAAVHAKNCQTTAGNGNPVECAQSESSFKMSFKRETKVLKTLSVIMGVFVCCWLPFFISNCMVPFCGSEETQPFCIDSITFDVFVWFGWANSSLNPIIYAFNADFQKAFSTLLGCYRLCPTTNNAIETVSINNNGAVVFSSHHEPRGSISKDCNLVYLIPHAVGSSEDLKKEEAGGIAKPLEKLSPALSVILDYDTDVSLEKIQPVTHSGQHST

D(1A) dopamine receptor [2] = molecular target: T1, D(1A) dopamine receptor; test: Dopamine D1 agonist efficacy was measured with stimulation of dopamine-sensitive rat adenylate cyclase in caudate membranes; format: functional, cell membranes, Membrane
[3] = molecular target: D(1A) dopamine receptor (Rattus norvegicus) (UniProt P18901); details: Striatum
D(1A) dopamine receptor (Rattus norvegicus), sequence (P18901 whole entry): as above

D(1A) dopamine receptor [4] = molecular target: T1, D(1A) dopamine receptor; test: Dopamine receptor D1 agonist efficacy was measured with stimulation of dopamine-sensitive rat adenylate cyclase in caudate membranes. Partial agonist, maximum effect 59% of dopamine maximum effect; format: functional, cell membranes, Membrane
D(1A) dopamine receptor [5] = molecular target: T1, D(1A) dopamine receptor; test: Dopamine receptor D1 agonist efficacy was measured with stimulation of dopamine-sensitive rat adenylate cyclase in caudate membranes; format: functional, cell membranes, Membrane
D(1A) dopamine receptor [6] = molecular target: T1, D(1A) dopamine receptor; test: Dopamine receptor D1 agonist efficacy was measured with stimulation of dopamine-sensitive rat adenylate cyclase in caudate membranes. Partial agonist, maximum effect 60% of dopamine maximum effect.; format: functional, cell membranes, Membrane
[7] = molecular target: D(1A) dopamine receptor (Rattus norvegicus) (UniProt P18901); details: Striatum; remark: listed apart in the source

D(2) dopamine receptor, sequence (P20288 whole entry): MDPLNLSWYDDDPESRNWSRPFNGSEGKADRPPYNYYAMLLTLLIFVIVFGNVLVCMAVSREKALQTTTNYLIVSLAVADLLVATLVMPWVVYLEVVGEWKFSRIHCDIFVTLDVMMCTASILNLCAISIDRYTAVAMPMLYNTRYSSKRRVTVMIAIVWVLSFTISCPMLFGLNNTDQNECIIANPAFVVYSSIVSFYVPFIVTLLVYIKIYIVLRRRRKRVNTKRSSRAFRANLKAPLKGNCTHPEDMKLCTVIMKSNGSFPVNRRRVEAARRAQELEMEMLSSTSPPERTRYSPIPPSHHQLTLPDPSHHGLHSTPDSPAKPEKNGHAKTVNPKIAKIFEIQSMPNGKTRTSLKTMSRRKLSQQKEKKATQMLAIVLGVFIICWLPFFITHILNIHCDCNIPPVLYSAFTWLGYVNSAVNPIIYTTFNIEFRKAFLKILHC

Row | Structure (SMILES) | IC50 (D(2) dopamine receptor) | EC50 (Oryctolagus cuniculus) | other results
1 | CCCN(CCC)CCc1ccc(O)c2c1C(=O)C(=O)N2 | 560 nM | 7 nM | EC50 (D(1A) dopamine receptor [1]): Not Active
2 | CCCN(CCC)CCc1ccc(O)c2c1CC(=O)N2 [SKF-89124A] | 530 nM | 1.8 nM | EC50 (D(1A) dopamine receptor [2]): 20000 nM
3 | CCCN(CCC)CCc1ccc(O)c2nc(O)sc12 | 49 nM | 0.028 nM | 
4 | CCCN(CCC)CCc1cccc2c1CC(=O)N2 [ROPINIROLE] | 6810 nM |  | 
5 | Oc1ccc(C2CNCCc3c2cc(O)c(O)c3Cl)cc1 (configuration not stated) [FENOLDOPAM] |  | 1200 nM | K bind [3]: 3 nM
6 | CCCN(CCC)CCc1cccc2nc(O)sc12 | 1000 nM | 28 nM | 
7 | NCCc1ccc(O)c2c1CC(=O)N2 | 4850 nM |  | EC50 (D(1A) dopamine receptor [4]): 4650 nM; K bind [3]: 700 nM
8 | CCCN(CCC)CCc1c(Cl)cc(O)c2nc(O)sc12 |  | 50 nM | 
9 | CCCN(CCC)CCc1ccc(O)c2nc(O)oc12 | 1200 nM | 8 nM | 
10 | CCCN(CCC)CCc1ccc(O)c(O)c1 |  | 80 nM | EC50 (D(1A) dopamine receptor [5]): 12500 nM
11 | NCCc1ccc(O)c2nc(O)sc12 | 2000 nM | 30 nM | EC50 (D(1A) dopamine receptor [6]): 295 nM; K bind [7]: 9 nM
12 | NCCc1ccc(O)c(O)c1 [DOPAMINE] |  | 76 nM | 
13 | NCCc1cccc2nc(O)sc12 | > 10000 nM | 1000 nM | EC50 (D(1A) dopamine receptor [1]): Not Active
14 | CNCCc1ccc(O)c2nc(O)sc12 |  | 6 nM | 
15 | CCCN(CCC)CCc1ccc(O)c2[nH]c(O)nc12 | 1000 nM | 9 nM | 

— ChEMBL document CHEMBL1123777 (J Med Chem, 1987)
